The subject of one series is P3X63Ag8 myeloma cells. The experiment in a line: Cell growth assay, mouse myeloma cells. The series is classed as cell-based. Conditions: 30 μM peptide, three-day treatment, complete medium. Summed up: (§1)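 Myeloma cells (2.5 × 10^4/well) were grown in RPMI 1640 with 4 mM L-glutamine, 10% FBS and 0.05 mM β-mercaptoethanol; CAG cells also received 40 μg/mL Geneticin. Cells were grown with 30 μM test peptide or its variant for 3 days at 37 °C, 7.5% CO2. Cell number was read by CellTiter-GLO as % increase relative to untreated cells.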

The nature of series [1]: Peptide stability in mouse serum. The series is classed as in vitro ADME. The settings on record: data not shown.
Another series has as its system HMEC-1 endothelial cells. Briefly: Cell growth assay, HMEC-1. Conditions: 30 μM peptide, 3 days. The series is classed as cell-based, human. Summed up: (§2)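 Endothelial cells (1–2 × 10^3/well) were grown in complete medium with 30 μM test peptide or its variant for 3 days at 37 °C, 7.5% CO2. Cell number was read by CellTiter-GLO and expressed as % increase relative to untreated cells.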

Series [2] is described as follows: Peptide stability in bovine serum. The series is classed as in vitro ADME. The settings on record: data not shown.
For the next series, the system named is CAG myeloma cells. Briefly: Caspase3/7-GLO apoptosis assay, CAG. The series is classed as cell-based, human. Summed up: (§3)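 Myeloma cells in complete medium were pre-treated for 1 hr with JNK inhibitor or DMSO vehicle, then given or not given 30 μM test peptide, for 9 hr total. Caspase 3/7 activity was read by Caspase3/7-GLO luminescence and expressed as fold increase over vehicle alone (set to 1.0).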

Series [3] has as its system UM-SCC47, SCC25, MDA-MB-468, MDA-MB-231, MCF-7 and SKBr3 carcinoma cells. The experiment in a line: Cell growth assay, head and neck and breast carcinoma cell panel. The series is classed as cell-based, human. The settings on record: 3, 10 or 30 μM peptide, 3 days. Summed up: (§4)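 Adherent cells (1–2 × 10^3/well) were grown with 3, 10 or 30 μM test peptide for 3 days at 37 °C. Carcinoma lines were kept in DMEM with 4 mM L-glutamine, 10% FBS and penicillin/streptomycin; SCC lines also received 1 μg/mL hydrocortisone. Cell number was read by CellTiter-GLO as % increase relative to untreated cells.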

A further series relates to HUVEC(Sdc1−). Briefly: Cell growth assay, HUVEC isolate lacking Sdc1. The series is classed as cell-based, human. The settings on record: 30 μM peptide, 3 days. Summed up:
as §2

The test system of the next series is CAG cells. Briefly: ApoTox-GLO viability/apoptosis and TUNEL assay in CAG cells. The series is classed as cell-based, human. Conditions: 24 hr. Summed up: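 CAG cells (2.5 × 10^4/well) were grown in complete medium with 1–30 μM test peptide for 24 hr at 37 °C. Viability and caspase activation/apoptosis were read by ApoTox-GLO as % of untreated cells.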
The test system of another series is HUVEC endothelial cells. The experiment in a line: Cell growth assay, HUVEC. The series is classed as cell-based, human. Conditions: 30 μM peptide, 3 days, Sdc1-positive HUVEC. Summed up:
as §2

Series [4] relates to MDA-MB-231 breast carcinoma cells. The experiment in a line: Stress and apoptosis marker antibody array, MDA-MB-231. The series is classed as cell-based, human. The settings on record: MDA-MB-231, 30 μM, up to 24 hr; compared with HUVEC response. Summed up:
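MDA-MB-231 cells in complete medium were treated with or without 30 μM test peptide for 1, 3, 9 or 24 hr. Whole-cell lysates from equal cell equivalents were run on a stress and apoptosis signalling antibody array. Relative fluorescence at 700 nm was read per target, in two separate experiments.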

A further series relates to ASK1. The series is classed as cell-based, human. The settings on record: CAG and MM.1R cells, 10 μM. Summed up:
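ASK1 or Sdc1 was immunoprecipitated from cell lysates (0.5–1.0 mg input per sample), with or without competing test peptide. Lysis buffer contained protease and phosphatase inhibitors. Blots were probed for co-precipitated ASK1 and Sdc1, total ASK1, and phospho-ASK1 (pThr838/Thr845, pSer83, pSer966/Ser967).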

The test system of series [5] is CAG and MM.1R myeloma cells. The experiment in a line: Stress and apoptosis marker antibody array, myeloma cells. The series is classed as cell-based, human. The settings on record: CAG and MM.1R cells, 30 μM, over 9 hr.
For a further series, the system named is HaCaT keratinocytes. Briefly: Cell growth assay, HaCaT. The series is classed as cell-based, human. The settings on record: 3, 10 or 30 μM peptide, 3 days. Summed up:
as §4

A further series has as its system CAG myeloma xenografts. The experiment in a line: CAG myeloma xenograft growth and tumor angiogenesis in nude mice. The series is classed as in vivo, mouse. Conditions: Alzet pump 3.65 mg/kg/day, 4 weeks.
For another series, the system named is HUVECs. Briefly: Stress and apoptosis marker antibody array, HUVEC. The series is classed as cell-based, human. The settings on record: 30 μM, 24 hr.
Series [6] relates to MCF10A breast epithelial cells. The experiment in a line: Cell growth assay, MCF10A. The series is classed as cell-based, human. The settings on record: 3, 10 or 30 μM peptide, 3 days. Summed up:
as §4

In series [7] the target is IGF1R and αvβ5 integrin complex with Sdc1 (Homo sapiens, UniProt P06756+P08069+P18084). Briefly: Immunoprecipitation of Sdc1 with competing SSTN peptides. The series is classed as binding. Summed up:
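CAG cell lysates from suspension culture were immunoprecipitated with isotype-matched control mIgG1 or mAbs to Sdc1 (B-A38), αvβ5 integrin (P1F6) and/or IGF1R (JBW902), in the presence of test peptide (1 μM) or a variant peptide (1, 3 or 10 μM). Precipitates were probed for Sdc1, IGF1R and αvβ5 integrin.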

Series [8] deals with CAG, RPMI-8226, KMS-12, U266, MM.1R myeloma cells. Briefly: Cell growth assay, human myeloma cells. The series is classed as cell-based. Conditions: three-day growth assay, relative to SSTNIGF1R. Summed up:
as §1

The subject of another series is MM.1R myeloma cells. The experiment in a line: Caspase3/7-GLO apoptosis assay, MM.1R. The series is classed as cell-based, human. The settings on record: MM.1R cells. Summed up: as §3
Setting [9] is: 10 μM SP600125 with SSTNIGF1R, data not shown.
The mark [10] stands for this setting: 1 μM JNK-IN-8 with 30 μM SSTNIGF1R, 9 hr.

Sequence of IGF1R and αvβ5 integrin complex with Sdc1 (P08069 31-736 limits assumed): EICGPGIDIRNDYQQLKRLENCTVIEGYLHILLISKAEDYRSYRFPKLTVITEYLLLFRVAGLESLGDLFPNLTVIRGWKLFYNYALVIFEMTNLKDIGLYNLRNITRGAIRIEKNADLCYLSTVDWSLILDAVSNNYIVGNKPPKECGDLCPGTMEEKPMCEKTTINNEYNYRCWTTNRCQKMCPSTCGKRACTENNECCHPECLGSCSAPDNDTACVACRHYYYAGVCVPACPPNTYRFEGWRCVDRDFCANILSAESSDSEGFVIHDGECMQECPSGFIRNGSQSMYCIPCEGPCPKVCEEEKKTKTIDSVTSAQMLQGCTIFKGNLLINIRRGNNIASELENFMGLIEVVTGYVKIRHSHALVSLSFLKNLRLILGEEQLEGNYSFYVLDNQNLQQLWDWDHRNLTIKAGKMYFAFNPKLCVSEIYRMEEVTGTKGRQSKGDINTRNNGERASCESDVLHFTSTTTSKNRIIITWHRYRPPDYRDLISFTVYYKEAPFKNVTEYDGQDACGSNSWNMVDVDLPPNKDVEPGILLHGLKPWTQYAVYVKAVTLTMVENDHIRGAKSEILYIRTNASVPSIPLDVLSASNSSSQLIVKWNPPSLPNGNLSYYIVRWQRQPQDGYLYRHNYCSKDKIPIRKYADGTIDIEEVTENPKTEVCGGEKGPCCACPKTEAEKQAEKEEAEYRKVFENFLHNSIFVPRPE
Sequence of IGF1R and αvβ5 integrin complex with Sdc1 (P08069 741-1367 limits assumed): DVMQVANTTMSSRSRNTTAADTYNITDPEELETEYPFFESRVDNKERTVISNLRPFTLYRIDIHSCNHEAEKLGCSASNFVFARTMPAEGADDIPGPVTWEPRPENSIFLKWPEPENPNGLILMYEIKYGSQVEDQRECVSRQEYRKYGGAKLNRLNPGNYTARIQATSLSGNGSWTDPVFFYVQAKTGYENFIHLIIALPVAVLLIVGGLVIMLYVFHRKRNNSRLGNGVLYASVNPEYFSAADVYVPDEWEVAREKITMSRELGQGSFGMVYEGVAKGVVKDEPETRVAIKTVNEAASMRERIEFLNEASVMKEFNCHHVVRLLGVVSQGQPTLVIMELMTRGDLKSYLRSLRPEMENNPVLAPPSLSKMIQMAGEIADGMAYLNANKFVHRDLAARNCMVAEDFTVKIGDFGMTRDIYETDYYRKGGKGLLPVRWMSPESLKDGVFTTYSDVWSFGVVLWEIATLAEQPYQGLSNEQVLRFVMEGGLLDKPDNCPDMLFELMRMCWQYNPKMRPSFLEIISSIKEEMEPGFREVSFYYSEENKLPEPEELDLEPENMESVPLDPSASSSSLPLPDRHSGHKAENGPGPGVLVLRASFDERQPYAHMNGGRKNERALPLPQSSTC
Sequence of IGF1R and αvβ5 integrin complex with Sdc1 (P06756 31-889 limits assumed): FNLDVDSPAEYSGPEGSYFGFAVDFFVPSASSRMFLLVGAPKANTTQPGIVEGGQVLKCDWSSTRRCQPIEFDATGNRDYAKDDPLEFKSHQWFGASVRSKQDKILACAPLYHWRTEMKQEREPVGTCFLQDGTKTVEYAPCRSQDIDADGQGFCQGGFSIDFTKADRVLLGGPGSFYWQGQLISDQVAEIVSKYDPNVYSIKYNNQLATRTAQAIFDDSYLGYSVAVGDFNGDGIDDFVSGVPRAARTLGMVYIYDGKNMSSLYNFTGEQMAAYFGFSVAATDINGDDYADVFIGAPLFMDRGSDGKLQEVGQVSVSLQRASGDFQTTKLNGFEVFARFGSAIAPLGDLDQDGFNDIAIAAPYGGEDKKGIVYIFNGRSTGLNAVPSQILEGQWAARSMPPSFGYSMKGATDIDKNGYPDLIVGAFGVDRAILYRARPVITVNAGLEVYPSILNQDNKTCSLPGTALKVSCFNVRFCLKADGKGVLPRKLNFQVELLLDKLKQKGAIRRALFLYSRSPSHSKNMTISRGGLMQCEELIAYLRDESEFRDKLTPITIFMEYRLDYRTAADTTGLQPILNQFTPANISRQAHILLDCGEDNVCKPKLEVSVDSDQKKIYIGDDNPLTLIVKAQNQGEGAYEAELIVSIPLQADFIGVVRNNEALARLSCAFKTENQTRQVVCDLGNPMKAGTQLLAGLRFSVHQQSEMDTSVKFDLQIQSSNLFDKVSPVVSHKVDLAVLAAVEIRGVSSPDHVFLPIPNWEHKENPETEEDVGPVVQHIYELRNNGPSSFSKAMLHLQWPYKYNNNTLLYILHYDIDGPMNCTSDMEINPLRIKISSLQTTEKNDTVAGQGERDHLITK
Sequence of IGF1R and αvβ5 integrin complex with Sdc1 (P06756 891-1048 limits assumed): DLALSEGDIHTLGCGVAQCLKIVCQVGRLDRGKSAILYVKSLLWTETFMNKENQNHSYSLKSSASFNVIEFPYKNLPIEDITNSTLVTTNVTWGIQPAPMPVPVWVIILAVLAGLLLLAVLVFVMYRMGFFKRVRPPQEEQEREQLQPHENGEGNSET
Sequence of IGF1R and αvβ5 integrin complex with Sdc1 (P18084 24-799): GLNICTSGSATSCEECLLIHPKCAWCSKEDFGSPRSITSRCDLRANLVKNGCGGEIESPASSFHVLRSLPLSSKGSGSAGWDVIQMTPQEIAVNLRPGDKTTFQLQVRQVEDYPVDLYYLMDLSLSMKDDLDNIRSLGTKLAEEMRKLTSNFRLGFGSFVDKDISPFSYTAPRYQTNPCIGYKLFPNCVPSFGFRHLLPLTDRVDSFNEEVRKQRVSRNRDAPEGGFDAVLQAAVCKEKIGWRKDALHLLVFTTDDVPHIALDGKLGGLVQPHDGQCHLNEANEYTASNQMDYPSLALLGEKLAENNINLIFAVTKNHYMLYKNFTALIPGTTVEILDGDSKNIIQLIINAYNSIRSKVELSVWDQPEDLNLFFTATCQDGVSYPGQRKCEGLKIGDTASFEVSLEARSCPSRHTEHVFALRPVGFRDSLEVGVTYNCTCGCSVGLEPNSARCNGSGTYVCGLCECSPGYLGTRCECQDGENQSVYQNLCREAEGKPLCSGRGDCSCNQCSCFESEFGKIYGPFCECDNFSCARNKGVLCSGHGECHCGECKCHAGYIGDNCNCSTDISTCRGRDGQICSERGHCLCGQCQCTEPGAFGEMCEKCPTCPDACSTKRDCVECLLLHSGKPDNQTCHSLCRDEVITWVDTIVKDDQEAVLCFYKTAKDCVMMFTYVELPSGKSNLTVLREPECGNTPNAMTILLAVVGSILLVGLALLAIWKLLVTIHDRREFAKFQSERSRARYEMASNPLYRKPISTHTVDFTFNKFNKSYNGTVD

As to “SSTNIGF1R: peptide that inhibits IGF1R capture by Sdc1; comprised of amino acids 92–119 in mouse Sdc1 (LPAGEKPEEGEPVLHVEAEPGFTARDKE)”, in the series on P3X63Ag8 myeloma cells, the “growth of mouse myeloma cells” value is “significantly reduced”. Also, the “activity retained after incubation in mouse serum” value in [1] is “retains full activity”. For the same compound, the “growth of HMEC-1 endothelial cells” value in the series with HMEC-1 endothelial cells is listed as “inhibits the growth”. Further, in [2], the “activity retained after incubation in bovine serum” value is given as “retains full activity”. The “increase in caspase 3/7 activity relative to vehicle” value in the series with CAG myeloma cells (30 μM SSTNIGF1R alone, 9 hr) was roughly 5 fold. Further, the “growth of head and neck and breast carcinoma cells” value in series [3] is “reduced growth”. In addition, the “growth of HUVEC isolate lacking Sdc1” value in the series on HUVEC(Sdc1−) is on record as “insensitive”. For the same compound, in the series with CAG cells (30 μM), the “apoptosis by TUNEL assay” value is reported as “DNA fragmentation”. In addition, the “apoptosis: caspase activation (ApoTox-GLO)” value in the series with CAG cells (1–30 μM) was “executioner caspase activation”. In the series with CAG cells (1–30 μM), the “cell viability (ApoTox-GLO)” value is recorded as “significant loss of viability”. Besides, the “growth of HUVEC endothelial cells” value in the series with HUVEC endothelial cells is listed as “inhibits the growth”. Besides, the “apoptosis markers (antibody array)” value in series [4] is “almost identical apoptotic response”; in [5], “increased phosphorylation of p53 (Ser15), activation of JNK and activation of caspase-3”; in the series on HUVECs, “Activation of the JNK pathway and caspase-3, and a reduction in levels of IkBα”. Besides, in the series on ASK1, the “co-immunoprecipitation of ASK1 with Sdc1” value was “prevented”. Further, in the series with HaCaT keratinocytes, the “growth of non-transformed HaCaT keratinocytes” value is recorded as “unaffected”. Further, the “reduction of blood vessel density in residual tumors” value in the series with CAG myeloma xenografts (MECA-32 staining intensity) is on record as “over 90%”. For the same compound, the tumors eradicated in the series with CAG myeloma xenografts (nude mice, CAG tumors, 8 tumors per cohort) was 3 of the 8. Besides, the “growth of non-transformed MCF10A breast epithelial cells” value in series [6] was “unaffected”.

For the compound “SSTNIGF1R-T: truncated synstatin peptide comprising amino acids 94–119 of Sdc1 (AGEKPEEGEPVLHVEAEPGFTARDKE)”, the “growth of HMEC-1 endothelial cells” value in the series on HMEC-1 endothelial cells was “without effect”. Moreover, the “growth of HUVEC endothelial cells” value in the series on HUVEC endothelial cells is recorded as “without effect”. Moreover, the “disruption of capture of IGF1R and αvβ5 integrin by Sdc1” value in [7] (1, 3 or 10 μM peptide, myeloma cell lysates) is “disrupts capture of IGF1R and αvβ5 integrin by Sdc1”. In addition, in [7] (myeloma cells, relative to SSTNIGF1R), the “fold less effective than SSTNIGF1R at disrupting IGF1R capture by Sdc1” value was 3–10 fold. Further, the “fold less effective than SSTNIGF1R at causing myeloma cell loss” value in series [8] is on record as 3–10 fold. Moreover, the “effect on tumor angiogenesis” value with CAG myeloma xenografts (MECA-32 staining intensity) is “no significant effect”.

On to `Oc1c2ccccc2c2c3c(cccc13)N=N2` [SP600125], for which the “block of SSTNIGF1R-induced caspase 3/7 activation” value in the series with CAG myeloma cells (setting [9]) and in the series with MM.1R myeloma cells (setting [9]) was “Near identical results” in each case.

For `Cc1cc(NC(=O)c2cccc(NC(=O)/C=C/CN(C)C)c2)ccc1Nc1nccc(-c2cccnc2)n1` [JNK-IN-8], the “block of SSTNIGF1R-induced caspase 3/7 activation” value with CAG myeloma cells (setting [10]) and in the series with MM.1R myeloma cells (setting [10]) was “complete block” in each case.

Source of the values: paper PMC5010496 (Cancer research, 2016).
